# From ChEMBL document CHEMBL5724801, “EUbOPEN Chemogenomics Library - Multiplex” (2024)
# Several values for one entry are separate records, joined by “and”; a condition that tells them apart may be missing. Equal entries are not always repeated.
# Assays:
# HEK-293T = assay: Multiplex assay against HEK293T; assay type: toxicity, cell-based; details: human
# Summary of the method: (§1)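 Tubulin, mitochondrial-mass and membrane-permeability phenotypes are per cents of healthy-nucleus cells. Cells were gated by CellPathfinder machine learning into Hoechst high-intensity objects or normal cells, normal cells into healthy, pyknosed or fragmented nuclei, and pyknosed cells into mitotic or apoptotic. Before that, live cells stained at seeding with Hoechst33342, BioTracker Green Microtubule Cytoskeleton Dye, MitoTracker Red and Annexin V Alexa Fluor 680 were imaged on a CQ1 microscope at 37°C and 5% CO2 after compound addition.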
# Fibroblast = assay: Multiplex assay against human fibroblast; assay type: toxicity, cell-based; summary of the method: as §1
# [1] = 12 h, 1 µM, compound concentration 1 uM
# [2] = 12 h, 10 µM, compound concentration 10 uM
# [3] = 24 h, 1 µM, compound concentration 1 uM
# [4] = 24 h, 10 µM, compound concentration 10 uM
# [5] = 48 h, 1 µM, compound concentration 1 uM
# [6] = 48 h, 10 µM, compound concentration 10 uM
smiles,measurement,setting,value
CCCN1CCC[C@@H]2Cc3n[nH]cc3C[C@H]21.Cl [QUINPIROLE HYDROCHLORIDE],Population Apoptotic (%),HEK-293T; [1],32% and 63%
same,Population Fragmented Nuclei (%),HEK-293T; [1],6% and 4%
same,Population Healthy Nuclei (%),HEK-293T; [1],84% and 82%
same,Population Hoechst High Intensity Objects (%),HEK-293T; [1],6% and 3%
same,Population Membrane Permeable-Phenotype (%),HEK-293T; [1],0%
same,Population Mitochondria Different-Phenotype (%),HEK-293T; [1],37% and 67%
same,Population Mitotic Cells (%),HEK-293T; [1],67% and 36%
same,Population Normal (%),HEK-293T; [1],93% and 96%
same,Population Pyknosed Nuclei (%),HEK-293T; [1],9% and 12%
same,Population Tubulin-Different-Phenotype (%),HEK-293T; [1],22% and 26%
same,Total Cell Count,HEK-293T; [1],447 and 294
same,Population Apoptotic (%),HEK-293T; [2],55% and 46%
same,Population Fragmented Nuclei (%),HEK-293T; [2],11% and 5%
same,Population Healthy Nuclei (%),HEK-293T; [2],72% and 78%
same,Population Hoechst High Intensity Objects (%),HEK-293T; [2],9% and 5%
same,Population Membrane Permeable-Phenotype (%),HEK-293T; [2],0%
same,Population Mitochondria Different-Phenotype (%),HEK-293T; [2],53% and 69%
same,Population Mitotic Cells (%),HEK-293T; [2],44% and 53%
same,Population Normal (%),HEK-293T; [2],90% and 94%
same,Population Pyknosed Nuclei (%),HEK-293T; [2],15% and 16%
same,Population Tubulin-Different-Phenotype (%),HEK-293T; [2],40% and 26%
same,Total Cell Count,HEK-293T; [2],381 and 312
same,Population Apoptotic (%),HEK-293T; [3],30% and 29%
same,Population Fragmented Nuclei (%),HEK-293T; [3],12% and 8%
same,Population Healthy Nuclei (%),HEK-293T; [3],79% and 81%
same,Population Hoechst High Intensity Objects (%),HEK-293T; [3],3% and 2%
same,Population Membrane Permeable-Phenotype (%),HEK-293T; [3],0%
same,Population Mitochondria Different-Phenotype (%),HEK-293T; [3],17% and 37%
same,Population Mitotic Cells (%),HEK-293T; [3],70%
same,Population Normal (%),HEK-293T; [3],96% and 97%
same,Population Pyknosed Nuclei (%),HEK-293T; [3],8% and 9%
same,Population Tubulin-Different-Phenotype (%),HEK-293T; [3],14% and 16%
same,Total Cell Count,HEK-293T; [3],600 and 390
same,Population Apoptotic (%),HEK-293T; [4],45% and 43%
same,Population Fragmented Nuclei (%),HEK-293T; [4],10% and 7%
same,Population Healthy Nuclei (%),HEK-293T; [4],77% and 78%
same,Population Hoechst High Intensity Objects (%),HEK-293T; [4],4% and 2%
same,Population Membrane Permeable-Phenotype (%),HEK-293T; [4],0%
same,Population Mitochondria Different-Phenotype (%),HEK-293T; [4],38% and 43%
same,Population Mitotic Cells (%),HEK-293T; [4],54% and 56%
same,Population Normal (%),HEK-293T; [4],95% and 97%
same,Population Pyknosed Nuclei (%),HEK-293T; [4],11% and 13%
same,Population Tubulin-Different-Phenotype (%),HEK-293T; [4],27% and 13%
same,Total Cell Count,HEK-293T; [4],529 and 406
same,Population Apoptotic (%),HEK-293T; [5],21% and 33%
same,Population Fragmented Nuclei (%),HEK-293T; [5],16% and 11%
same,Population Healthy Nuclei (%),HEK-293T; [5],76% and 84%
same,Population Hoechst High Intensity Objects (%),HEK-293T; [5],1% and 2%
same,Population Membrane Permeable-Phenotype (%),HEK-293T; [5],1%
same,Population Mitochondria Different-Phenotype (%),HEK-293T; [5],9% and 19%
same,Population Mitotic Cells (%),HEK-293T; [5],78% and 66%
same,Population Normal (%),HEK-293T; [5],98%
same,Population Pyknosed Nuclei (%),HEK-293T; [5],6% and 4%
same,Population Tubulin-Different-Phenotype (%),HEK-293T; [5],10% and 8%
same,Total Cell Count,HEK-293T; [5],1105 and 649
same,Population Apoptotic (%),HEK-293T; [6],40% and 33%
same,Population Fragmented Nuclei (%),HEK-293T; [6],15% and 13%
same,Population Healthy Nuclei (%),HEK-293T; [6],78% and 80%
same,Population Hoechst High Intensity Objects (%),HEK-293T; [6],2% and 1%
same,Population Membrane Permeable-Phenotype (%),HEK-293T; [6],1% and 0%
same,Population Mitochondria Different-Phenotype (%),HEK-293T; [6],23% and 28%
same,Population Mitotic Cells (%),HEK-293T; [6],59% and 66%
same,Population Normal (%),HEK-293T; [6],97% and 98%
same,Population Pyknosed Nuclei (%),HEK-293T; [6],6%
same,Population Tubulin-Different-Phenotype (%),HEK-293T; [6],15% and 13%
same,Total Cell Count,HEK-293T; [6],772 and 654
same,Population Apoptotic (%),Fibroblast; [1],45% and 52%
same,Population Fragmented Nuclei (%),Fibroblast; [1],14% and 22%
same,Population Healthy Nuclei (%),Fibroblast; [1],65% and 60%
same,Population Hoechst High Intensity Objects (%),Fibroblast; [1],2% and 6%
same,Population Membrane Permeable-Phenotype (%),Fibroblast; [1],0% and 7%
same,Population Mitochondria Different-Phenotype (%),Fibroblast; [1],3% and 6%
same,Population Mitotic Cells (%),Fibroblast; [1],54% and 47%
same,Population Normal (%),Fibroblast; [1],97% and 93%
same,Population Pyknosed Nuclei (%),Fibroblast; [1],20% and 17%
same,Population Tubulin-Different-Phenotype (%),Fibroblast; [1],17% and 50%
same,Total Cell Count,Fibroblast; [1],156 and 139
same,Population Apoptotic (%),Fibroblast; [2],58% and 45%
same,Population Fragmented Nuclei (%),Fibroblast; [2],16% and 23%
same,Population Healthy Nuclei (%),Fibroblast; [2],68% and 59%
same,Population Hoechst High Intensity Objects (%),Fibroblast; [2],4% and 2%
same,Population Membrane Permeable-Phenotype (%),Fibroblast; [2],1% and 10%
same,Population Mitochondria Different-Phenotype (%),Fibroblast; [2],6%
same,Population Mitotic Cells (%),Fibroblast; [2],41% and 54%
same,Population Normal (%),Fibroblast; [2],95% and 97%
same,Population Pyknosed Nuclei (%),Fibroblast; [2],15% and 17%
same,Population Tubulin-Different-Phenotype (%),Fibroblast; [2],33% and 55%
same,Total Cell Count,Fibroblast; [2],115 and 184
same,Population Apoptotic (%),Fibroblast; [3],52% and 34%
same,Population Fragmented Nuclei (%),Fibroblast; [3],21% and 28%
same,Population Healthy Nuclei (%),Fibroblast; [3],64% and 53%
same,Population Hoechst High Intensity Objects (%),Fibroblast; [3],1% and 2%
same,Population Membrane Permeable-Phenotype (%),Fibroblast; [3],0% and 1%
same,Population Mitochondria Different-Phenotype (%),Fibroblast; [3],2% and 7%
same,Population Mitotic Cells (%),Fibroblast; [3],47% and 65%
same,Population Normal (%),Fibroblast; [3],98%
same,Population Pyknosed Nuclei (%),Fibroblast; [3],13% and 17%
same,Total Cell Count,Fibroblast; [3],172 and 150
